Nine compounds from ChEMBL document CHEMBL1153092, “Discovery of novel thieno[2,3-d]pyrimidin-4-yl hydrazone-based inhibitors of cyclin D1-CDK4: synthesis, biological evaluation and structure-activity relationships. Part 2” (Bioorg Med Chem, 2009) can be followed below.

In brackets after ≈: the same amount, converted by molar mass. Activity calls are given as the source filed them. The calls are words filed in the database; no cut-off is given here.

One series concerns PC-6. Kind of series: Cytotoxicity against human PC6 cells after 3 days by MTT assay. Format: functional, cell-based. As to conditions: PC-6, 72 h. The method, boiled down: (§1)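 Cells (PC-6 shown) were kept in RPMI 1640 with 10% FBS and plated on day 0. Compound, serially diluted in DMSO, was added on day 1 at ten concentrations. Viable cells were counted by MTT after 3 days of culture. The 50% growth-inhibition concentration was solved from 100×[(T−T₀)/(C−T₀)]=50, where T₀ is the optical density at time zero.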

Series [1] deals with Cyclin-dependent kinase 4/cyclin D1 (Homo sapiens, UniProt P11802). Kind of series: Inhibition of CDK4/Cyclin D1 expressed in Sf9 cells assessed as inhibition of Rb phosphorylation. The method, boiled down:
(§2)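 CDK4/cyclin D1 or CDK2/cyclin E was purified from baculovirus-infected Sf-9 cells. The substrate was bacterial GST-Rb on glutathione-sepharose beads, with [³³P]ATP. Reactions ran 30 min at 30 °C in filter plates, were washed four times and counted. IC₅₀ (µg/mL) came from dose–response curves, as the mean of at least two determinations.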

Series [2] concerns HCT-116. The series is described as follows: Cytotoxicity against human HCT116 cells after 3 days by MTT assay. Format: functional, cell-based. As to conditions: HCT-116, 72 h. The method, boiled down: as §1
Series [3] can be described thus: Selectivity for CDK4/Cyclin D1 over CDK2/Cyclin E. The method, boiled down:
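Selectivity was calculated as CDK2 IC₅₀ divided by CDK4 IC₅₀, using the Rb-phosphorylation kinase assay values.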

Series [4] deals with Cyclin-dependent kinase 2/cyclin E1 (Homo sapiens, UniProt P24941). The series is described as follows: Inhibition of CDK2/Cyclin E expressed in Sf9 cells assessed as inhibition of Rb phosphorylation. The method, boiled down:
as §2

Series [5] relates to HCT-116. The series is described as follows: Antitumor activity against human HCT116 cells xenografted in BALB/c mouse assessed as maximum tumor volume inhibition rate at 260 mg/kg, iv qd for 4 days measured 5 days post dose. Format: functional. The method, boiled down:
(§3)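 HCT116 tumour cells implanted s.c. in right hind limb of male BALB/c-nu/nu mice aged 5 or 6 weeks. Dosing began once tumours averaged 80–100 mm³, with compound in 20% Captisol solution given iv or po once daily for 4 days (qdx4). Tumour volume was measured periodically by caliper and body weight was followed. Maximum inhibition of tumour volume and maximum body weight loss are reported with their day after first dose. Deaths were scored as from toxicity or from tumour, out of 5 mice.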

For series [6], the system named is Mus musculus. The series is described as follows: Toxicity in human HCT116 cells xenografted BALB/c mouse assessed as mouse mortality at 260 mg/kg, iv qd for 4 days. Format: organism-based, HCT-116. Set-up: dose 260 mg/kg, route intravenous. As to conditions: in vivo, 96 h. The method, boiled down: (§4)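 HCT116 cells implanted subcutaneously in right hind limb of male BALB/c-nu/nu mice aged 5 or 6 weeks; dosing began once tumours averaged 80–100 mm³. Compound in 20% Captisol solution given iv or po once daily for 4 days (qdx4). Tumour volume measured periodically by caliper. Deaths scored as toxicity deaths/tumour deaths/mice used, n=5 per group.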

Series [7] in a line: Aqueous solubility of compound. It counts as physicochemical. The settings on record: water (aqueous).
Series [8] concerns HCT-116. The series is described as follows: Cell cycle arrest in human HCT116 cells assessed as decrease in accumulation at G2/M phase at 100 ng/mL after 16 hrs using propidium iodide staining by flow cytometry. It counts as functional, cell-based. The method, boiled down: (§5)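 HCT116 cells were treated for 16 h with compound at concentrations in ng/mL, with DMSO as control. Cells were then collected and their DNA content was analysed by flow cytometry. The percentages of cells in G0/G1, S and G2/M were quantified.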

Series [9] has as its system HCT-116. The series is described as follows: Cell cycle arrest in human HCT116 cells assessed as accumulation at G1 phase at 100 ng/mL after 16 hrs using propidium iodide staining by flow cytometry. It counts as functional. The method, boiled down:
as §5

The test system of series [10] is HCT-116. Kind of series: Cell cycle arrest in human HCT116 cells assessed as decrease in accumulation at S phase at 100 ng/mL after 16 hrs using propidium iodide staining by flow cytometry. Format: functional, cell-based. The method, boiled down:
as §5

Series [11] has as its system Mus musculus. The series is described as follows: Toxicity in human HCT116 cells xenografted BALB/c mouse assessed as maximum body weight loss rate at 260 mg/kg, iv qd for 4 days. Format: organism-based, HCT-116. As to conditions: in vivo, 96 h. More on the design: dose 260 mg/kg, route intravenous. The method, boiled down:
as §3

The test system of series [12] is HCT-116. The series is described as follows: Antitumor activity against human HCT116 cells xenografted in BALB/c mouse assessed as tumor induced mouse death at 260 mg/kg, iv qd for 4 days. It counts as functional, organism-based. Set-up: dose 260 mg/kg. The method, boiled down:
as §3

Series [13] has as its system Mus musculus. The series is described as follows: Toxicity in human HCT116 cells xenografted BALB/c mouse assessed as maximum body weight loss rate at 300 mg/kg, iv qd for 4 days measured 1 days post dose. It counts as organism-based, HCT-116. More on the design: dose 300 mg/kg, route intravenous. As to conditions: in vivo, 24 h. The method, boiled down: as §3
Series [14] concerns HCT-116. The series is described as follows: Antitumor activity against human HCT116 cells xenografted in BALB/c mouse assessed as maximum tumor volume inhibition rate at 300 mg/kg, iv qd for 4 days measured 7 days post dose. It counts as functional. The method, boiled down:
as §3

Series [15] relates to Mus musculus. The series is described as follows: Toxicity in human HCT116 cells xenografted BALB/c mouse assessed as mouse mortality at 300 mg/kg, iv qd for 4 days. As to conditions: in vivo, 96 h. Set-up: dose 300 mg/kg, route intravenous. It counts as organism-based, HCT-116. The method, boiled down:
as §4

The subject of series [16] is HCT-116. Kind of series: Cell cycle arrest in human HCT116 cells assessed as accumulation at G1 phase at 50 ng/mL after 16 hrs using propidium iodide staining by flow cytometry. It counts as functional. The method, boiled down: as §5
The subject of series [17] is HCT-116. The series is described as follows: Antitumor activity against human HCT116 cells xenografted in BALB/c mouse assessed as tumor induced mouse death at 300 mg/kg, iv qd for 4 days. It counts as functional, organism-based. Set-up: dose 300 mg/kg. The method, boiled down: as §3

Sequence of Cyclin-dependent kinase 4/cyclin D1 (P11802 whole entry): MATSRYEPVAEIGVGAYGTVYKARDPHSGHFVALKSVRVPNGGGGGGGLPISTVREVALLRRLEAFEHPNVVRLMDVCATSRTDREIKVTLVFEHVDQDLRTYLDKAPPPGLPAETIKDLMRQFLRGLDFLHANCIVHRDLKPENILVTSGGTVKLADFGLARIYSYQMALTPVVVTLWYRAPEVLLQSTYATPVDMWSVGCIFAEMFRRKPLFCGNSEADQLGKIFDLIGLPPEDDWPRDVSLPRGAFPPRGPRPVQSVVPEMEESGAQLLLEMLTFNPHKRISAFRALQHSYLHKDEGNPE
Sequence of Cyclin-dependent kinase 4/cyclin D1 (P24385 whole entry, further chain): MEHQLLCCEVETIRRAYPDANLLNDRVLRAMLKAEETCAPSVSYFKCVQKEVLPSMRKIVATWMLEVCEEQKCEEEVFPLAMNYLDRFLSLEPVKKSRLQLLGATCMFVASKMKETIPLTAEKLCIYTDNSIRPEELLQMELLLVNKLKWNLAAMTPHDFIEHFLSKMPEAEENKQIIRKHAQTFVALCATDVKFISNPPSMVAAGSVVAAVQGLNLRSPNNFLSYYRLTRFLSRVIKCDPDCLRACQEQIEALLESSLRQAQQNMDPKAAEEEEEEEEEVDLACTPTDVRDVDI

Turning to `CC(C)(C)c1cc2c(N/N=C/c3ccc4c(c3)CNCC4)ncnc2s1`, the IC50 with PC-6 is 0.069 µg/mL (≈ 0.189 µM); in series [1] it was 93 nM; in the series on HCT-116 [2], 0.107 µg/mL (≈ 0.293 µM); in series [4], 492 nM. Further, in series [3], the Selectivity ratio is 5.3.

Turning to `CC(C)(C)c1cc2c(N/N=C/c3ccc(C(=O)O)cc3)ncnc2s1`, the IC50 with PC-6 is 7.22 µg/mL (≈ 20.4 µM); in series [1] it was 2760 nM; in the series with HCT-116 [2], 9.99 µg/mL (≈ 28.2 µM); in series [4] it was 1100 nM. For the same compound, the Selectivity ratio in [3] turned out to be 0.4.

In the case of `COC(=O)c1ccc(/C=N/Nc2ncnc3sc(C(C)(C)C)cc23)cc1`, the IC50 in series [1] and in series [4] was above 54300 nM each time.

As to `CN(CCO)Cc1ccc(/C=N/Nc2ncnc3sc(C(C)(C)C)cc23)cc1`, the IC50 is 0.124 µg/mL (≈ 0.312 µM) in the series with PC-6, 70.4 nM in [1], 0.169 µg/mL (≈ 0.425 µM) in the series with HCT-116 [2] and 729 nM in series [4]. Further, the Selectivity ratio in [3] turned out to be 10.4.

As for `CC(C)(C)c1cc2c(N/N=C/c3ccc4c(c3)CNC4)ncnc2s1`, the IC50 was 0.071 µg/mL (≈ 0.202 µM) with PC-6, 236 nM in series [1], 0.111 µg/mL (≈ 0.316 µM) in the series with HCT-116 [2] and 1480 nM in series [4]. In addition, the inhibition in vivo at 260 mg/kg in the series with HCT-116 [5] stood at 61%. Besides, the values for the Activity result with Mus musculus [6], in the series with HCT-116 [9] and in the series on Mus musculus [11] were “Non-toxic”, 62% and below 0%, respectively. The compound further came in with a solubility in series [7] of 2.8 µg/mL (≈ 7.97 µM). Also, the result with HCT-116 [8], with HCT-116 [10] and in the series with HCT-116 [12] was Active. In addition, in series [3], the Selectivity ratio was 6.3.

On to `CN(C)Cc1cccc(/C=N/Nc2ncnc3sc(C(C)(C)C)cc23)n1`, for which the IC50 was 0.381 µg/mL (≈ 1.03 µM) in the series with PC-6, 152 nM in series [1], 0.419 µg/mL (≈ 1.14 µM) with HCT-116 [2] and 3800 nM in [4]. In series [7], this compound had a solubility of 44 µg/mL (≈ 119 µM). For the same compound, the Selectivity ratio in [3] worked out at 25.

Take `CN1Cc2ccc(/C=N/Nc3ncnc4sc(C(C)(C)C)cc34)cc2C1`: the IC50 in the series with PC-6 is 0.05 µg/mL (≈ 0.137 µM); in [1] it was 263 nM; in the series on HCT-116 [2] it was 0.088 µg/mL (≈ 0.241 µM); in series [4], 2740 nM. Besides, the Selectivity ratio in series [3] is 10.4.

For `CC(C)(C)c1cc2c(N/N=C/c3ccc4c(c3)CCNC4)ncnc2s1`, the IC50 in the series on PC-6 was 0.049 µg/mL (≈ 0.134 µM); in [1], 104 nM; in the series on HCT-116 [2], 0.046 µg/mL (≈ 0.126 µM); in [4], 1750 nM. For the same compound, the Activity was 2.2% in the series on Mus musculus [13], “Non-toxic” in the series with Mus musculus [15] and 56% in the series on HCT-116 [16]. In the series with HCT-116 [14], the inhibition in vivo at 300 mg/kg was found to be 5%. For the same compound, the solubility in series [7] was found to be 8.5 µg/mL (≈ 23.3 µM). Besides, the result in the series with HCT-116 [17] was Active. The Selectivity ratio in series [3] worked out at 16.8.

As for `CC(C)(C)c1cc2c(N/N=C/c3ccc(CN)cc3)ncnc2s1`, the IC50 was 0.214 µg/mL (≈ 0.63 µM) with PC-6, 61.9 nM in series [1], 0.334 µg/mL (≈ 0.984 µM) with HCT-116 [2] and 4710 nM in [4]. Also, the Selectivity ratio in series [3] came to 76.2.
